Rows were chosen to be rich in hits. Some 4.6% of all compounds tested hit in one or more screens of this group.
TAAR1 antag = human TAAR1 antagonism | Q96RJ0 | CHO RD-HGA16 TAAR1, Fluo-8 calcium fluorescence, antagonist | inhibition, % at 3 µM | 360,000 tested, 1.5% active;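 active means inhibition above a per-plate cutoff, the mean inhibition of test compounds on that plate plus 3 SD, cut at about 49% in these data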;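 further: 0% = DMSO plus EC80 beta-PEA response and 100% = DMSO alone without agonist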
Target sequence (Q96RJ0 whole entry, looked up): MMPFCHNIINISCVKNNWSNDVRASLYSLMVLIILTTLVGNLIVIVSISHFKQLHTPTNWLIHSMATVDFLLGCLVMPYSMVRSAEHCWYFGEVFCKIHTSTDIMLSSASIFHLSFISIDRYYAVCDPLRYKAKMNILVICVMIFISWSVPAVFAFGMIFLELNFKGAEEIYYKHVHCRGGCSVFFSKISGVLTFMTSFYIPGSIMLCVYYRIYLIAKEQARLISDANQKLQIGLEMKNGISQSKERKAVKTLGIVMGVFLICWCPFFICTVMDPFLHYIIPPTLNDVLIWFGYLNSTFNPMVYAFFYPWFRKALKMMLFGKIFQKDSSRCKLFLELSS
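System: RD-HGA16 CHO cells with stable hTAAR1 and Gα16 | Probe or stimulus: EC80 β-phenethylamine stimulus | Dosing: 3 µM, single point | Times: Dye loading 75 min at 37 °C, then 30 min room temperature | Measured by: Fluo-8 calcium-sensitive fluorescence | Read-out basis: % inhibition of agonist calcium response | Replicates: n of 1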
TAAR1 ag = human TAAR1 agonism | AID 624467 | 360,000 tested, 0.99% active | activation, % at 3 µM | CHO RD-HGA16 TAAR1, Fluo-8 calcium fluorescence; vehicle wells 0%, saturating PEA agonist 100%;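 active means activation above the mean activation of all test compounds in the run plus 3 SD, cut at about 38% in these data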
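Test system: RD-HGA16 (CHO) cells co-expressing Gα16 and hTAAR1 | Doses: Single dose, 3 µM | Schedule: 17-24 h seeding, 75 min 37 °C dye, 30 min RT | Evaluation: % activation from peak over basal fluorescence ratio, DMSO-to-PEA scaled | Technique: Kinetic Fluo-8 calcium fluorescence | Benchmarks: Low control DMSO, high control PEA (EC100)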
OX1R antag-1 = antagonists of human orexin 1 receptor (OX1R) | O43613 | OX1R-expressing cells, FRET antagonist read-out | inhibition, % at 6.6 µM | AID 485270 | 330,000 tested, 1.8% active; in the data active means inhibition mostly above about 38%, no sharp cut-off; inactive means mostly below about 40%;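 further: 0% = agonist challenge alone and 100% = reference antagonist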
GPR7 antag = blocks human GPR7 receptor signaling; 290,000 tested, 1.1% active; GPR7-expressing cells, fluorescence antagonist assay; inhibition, % at 4.4 µM; in the data active means inhibition above about 16%, passing the limit was not always enough;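 further: cells stimulated with the agonist NPW; 0% = agonist with vehicle and 100% = vehicle without agonist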
Target sequence (P48145 whole entry, looked up): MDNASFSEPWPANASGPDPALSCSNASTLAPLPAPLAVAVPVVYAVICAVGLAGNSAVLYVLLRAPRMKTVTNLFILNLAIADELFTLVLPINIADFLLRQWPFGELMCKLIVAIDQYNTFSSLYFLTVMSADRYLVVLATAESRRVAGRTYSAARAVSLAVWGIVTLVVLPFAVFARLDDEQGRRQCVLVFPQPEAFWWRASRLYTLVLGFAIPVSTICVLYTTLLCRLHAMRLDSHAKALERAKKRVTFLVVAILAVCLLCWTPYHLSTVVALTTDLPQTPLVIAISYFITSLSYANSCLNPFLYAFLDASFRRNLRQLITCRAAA
CHO parental Ca = counter-screen for OX1R antagonists: effect in parental CHO cells. inhibition, % at 5.6 µM. parental CHO-K1, ATP-induced calcium, Fluo-8 fluorescence. 330,000 tested, 0.63% active;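 active means inhibition above that plate's mean sample inhibition plus 3 SD, cut at about 26% in these data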;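 further: 0% = ATP-challenged DMSO wells and 100% = DMSO wells without ATP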
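material = parental CHO cells | also added = ATP as calcium-mobilizing challenge | dosing = single point at 5.6 µM | detection = intracellular calcium via Fluo-8 no-wash fluorescent dye | read-out = % inhibition | benchmarks = low control ATP plus DMSO, high control DMSO only | repeats = one well per compound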
OX1R antag-2 = human HCRTR1 antagonism; inhibition, % at 5 µM; 330,000 tested, 0.43% active; CHO/OX1R cells, Fluo-8 calcium fluorescence, orexin A; O43613;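 active means inhibition above its plate's threshold, mean inhibition of all tested compounds on the plate plus 3 SD, cut at about 37% in these data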;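 further: 0% = orexin A challenge wells and 100% = SB-334867-A antagonist wells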
* marks the source's active call; other numbers are inactive results.

Results for CC1=C(C(=O)OCC(C)C)[C@]23C(=O)c4ccccc4[C@@]2(O1)OC(N)=C3C#N ?
TAAR1 antag: -0.1; TAAR1 ag: 6.8; OX1R antag-1: 19.0; GPR7 antag: 17.4*; CHO parental Ca: -11.2; OX1R antag-2: -19.0

What do the screens show for `CCOC(=O)[C@@H]1CSCCS(=O)(=O)N1`?
TAAR1 antag: -14.0; TAAR1 ag: 9.3

How did Fc1cccc(CCN2CCNC[C@@H]2CC2CCCCC2)c1 do in these assays?
TAAR1 antag: 6.7; TAAR1 ag: 39.2*; OX1R antag-1: -0.5; CHO parental Ca: -15.0; OX1R antag-2: -14.0

Results for O=C(Nc1nccs1)c1ccc([N+](=O)[O-])cc1Cl ?
TAAR1 antag: 2.0; TAAR1 ag: -0.5; OX1R antag-1: 60.1; GPR7 antag: -2.8; CHO parental Ca: 2.1; OX1R antag-2: 2.1

How did O=C(Nc1cccc(S(=O)(=O)Nc2ccccc2F)c1)c1ccc2ccccc2n1 do in these assays?
TAAR1 antag: 30.9; TAAR1 ag: 3.9; OX1R antag-1: 82.2*; GPR7 antag: -8.6; CHO parental Ca: -10.9; OX1R antag-2: 21.7

What do the screens show for `CCCCCCCCCCCCNC[C@@H]1CSCCS(=O)(=O)N1`?
TAAR1 antag: -14.0; TAAR1 ag: 9.2

Results for C#CC[N+](C)(C)CCCCCCCCCC ?
TAAR1 antag: -27.7; TAAR1 ag: 1.0; OX1R antag-1: 6.4; GPR7 antag: 3.1; CHO parental Ca: 9.3; OX1R antag-2: -1.9

How did CC(=O)c1c(C)oc2ccc(N(C(C)=O)S(=O)(=O)c3cccc4cccnc34)cc12 do in these assays?
TAAR1 antag: 59.0*; TAAR1 ag: 15.4; OX1R antag-1: 15.5; GPR7 antag: -5.1; CHO parental Ca: -17.6; OX1R antag-2: -9.0

How did Cc1ccnc(NS(=O)(=O)c2cccc3nsnc23)c1 do in these assays?
TAAR1 antag: -18.9; TAAR1 ag: 2.9; OX1R antag-1: 127.0*; GPR7 antag: 7.7; CHO parental Ca: -8.5; OX1R antag-2: 3.9

Results for Cc1c(N=C2N=C(NC(=O)NC(C)(C)C)c3ccccc32)c(=O)n(-c2ccccc2)n1C ?
TAAR1 antag: 16.5; TAAR1 ag: 7.4; OX1R antag-1: 24.6; GPR7 antag: 6.1; CHO parental Ca: -8.0; OX1R antag-2: -16.6

What do the screens show for `CCS(=O)(=O)N1CCC(C(=O)OCC(=O)c2ccc(Br)cc2)CC1`?
TAAR1 antag: -4.4; TAAR1 ag: 6.5; OX1R antag-1: 12.3; GPR7 antag: -13.7; CHO parental Ca: 49.5*; OX1R antag-2: -31.2

How did CCCCNC(=O)C[C@H]1C[C@@]2(C(=O)OC)C(=C[C@H](C3CCCC3)O[C@@H]2C)N(Cc2ccccc2)C1=O do in these assays?
TAAR1 antag: -36.6; TAAR1 ag: 0.5

What do the screens show for `Cc1ccc(CNC(=O)CN(C)S(=O)(=O)c2ccc3c(c2)n(C)c(=O)c(=O)n3C)cc1`?
OX1R antag-1: 15.3; GPR7 antag: -6.1; CHO parental Ca: -0.9; OX1R antag-2: -14.8

What do the screens show for `CSc1ccccc1NC(=O)CN(C)C(=O)C(C)SCc1nc2sc(C)c(C)c2c(=O)[nH]1` (stereo not given)?
TAAR1 antag: 6.2; TAAR1 ag: 1.3

What do the screens show for `N#Cc1c(N)nc2c(c1-c1ccccc1)CCCC2`?
TAAR1 antag: -15.8; TAAR1 ag: 41.4*; OX1R antag-1: 7.0; GPR7 antag: -5.7; CHO parental Ca: -10.1; OX1R antag-2: -16.4

Results for CC(C)N(Cc1nccn1C)C(=O)c1cc(COc2ccc3ncccc3c2)on1 ?
TAAR1 antag: -3.6; TAAR1 ag: 3.6; OX1R antag-1: 22.4; GPR7 antag: -7.2; CHO parental Ca: 1.6; OX1R antag-2: -10.0

What do the screens show for `O=C(COC(=O)c1ccc(O)cc1)Nc1ccccc1-c1ccccc1`?
TAAR1 antag: 60.5*; TAAR1 ag: 11.5; OX1R antag-1: 45.3; GPR7 antag: -5.2; CHO parental Ca: 42.9*; OX1R antag-2: 28.8

Results for Cc1cc(C)cc(-n2c(C)cc(/C=C3\C(=N)N4N=C(CC(C)C)SC4=NC3=O)c2C)c1 ?
TAAR1 antag: -8.9; TAAR1 ag: 8.3; OX1R antag-1: 5.9; GPR7 antag: -6.1; CHO parental Ca: -4.6; OX1R antag-2: -20.4

What do the screens show for `N#CC(C#N)c1ccnc2ccccc12`?
TAAR1 antag: 1.9; TAAR1 ag: 7.5

Results for C/C(=N\NC(=O)c1cc2ccccc2cc1O)c1ccccn1 ?
TAAR1 antag: -1.9; TAAR1 ag: 4.8; OX1R antag-1: 3.9; GPR7 antag: -5.8; CHO parental Ca: 17.0; OX1R antag-2: 0.9

What do the screens show for `CCOc1ccccc1NC(=O)CSc1nc2nc(-c3cccs3)cc(C(F)(F)F)c2c(=O)[nH]1`?
TAAR1 antag: -17.3; TAAR1 ag: -2.5; OX1R antag-1: 46.9*; GPR7 antag: -8.4; CHO parental Ca: -17.6; OX1R antag-2: -23.9

Results for COc1cc(C=C2CCCC(=Cc3ccc(OCC4CO4)c(OC)c3)C2=O)ccc1OCC1CO1 (stereo not given) ?
TAAR1 antag: 60.9*; TAAR1 ag: 10.6

What do the screens show for `CC(C)(C)OC(=O)N1CCC[C@@H]1C(=O)NCc1ccccc1`?
TAAR1 antag: -24.1; TAAR1 ag: 2.3

Results for COc1cc(C(=O)C(=O)N2CCC(Cc3ccccc3)CC2)cc2ccccc12 ?
TAAR1 antag: -4.2; TAAR1 ag: 0.3

What do the screens show for `CCOC(=O)C1CCCN(S(=O)(=O)c2ccc(S(=O)(=O)N(CC)CC)cc2)C1` (stereo not given)?
TAAR1 antag: 27.8; TAAR1 ag: 4.9; OX1R antag-1: 46.3; GPR7 antag: 7.8; CHO parental Ca: 51.1*; OX1R antag-2: 47.5*

Results for C#CCNC(=O)C[C@@H]1C[C@@]2(C(=O)OC)CCCCC=C2N(Cc2ccc(Cl)cc2Cl)C1=O ?
TAAR1 antag: 8.5; TAAR1 ag: 1.2

Results for COC(=O)c1cc(C(=O)Nc2nnc(CC(C)C)s2)cc([N+](=O)[O-])c1 ?
TAAR1 antag: -14.2; TAAR1 ag: 0.8; OX1R antag-1: 22.4; GPR7 antag: -6.4; CHO parental Ca: -0.9; OX1R antag-2: -2.0

Results for COc1cc(C(=S)N2CCOCC2)ccc1OC(=O)c1ccccc1[N+](=O)[O-] ?
TAAR1 antag: 21.6; TAAR1 ag: 13.1; OX1R antag-1: 61.1*; GPR7 antag: -16.9; CHO parental Ca: -8.9; OX1R antag-2: 8.8

Results for COc1ccccc1CCNC(=O)c1cc(C2CC2)nc2c1cnn2C(C)C ?
TAAR1 antag: 14.1; TAAR1 ag: 2.8

Results for Cc1nn(Cc2cccc(F)c2)c(C)c1NC(=O)c1ccc(COc2ccccc2Cl)cc1 ?
TAAR1 antag: 101.4*; TAAR1 ag: 4.8; OX1R antag-1: 14.9; GPR7 antag: 2.4; CHO parental Ca: 6.1; OX1R antag-2: 14.3

Results for CCOc1cc(/C=C2\CN(C)C/C(=C\c3ccc(O)c(OCC)c3)C2=O)ccc1O ?
TAAR1 antag: 17.3; TAAR1 ag: 15.4; OX1R antag-1: -8.9; GPR7 antag: -1.8; CHO parental Ca: -28.1; OX1R antag-2: -30.5

Screening data from PubChem.
